Source: PubChem BioAssay
Compounds with a hit are over-represented: about 1.2% of the library has one in this group of screens.
IDE inh: inhibitors of human insulin-degrading enzyme in cells | inhibition, % at 5.59 µM | 320,000 compounds, 0.41% hits | AID 434962 | HEK cells, FAbetaB cleavage, fluorescence polarization;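 active = percent inhibition above the average of all tested compounds plus 3 SD, set per screening campaign, cut at about 16% in these data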;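 also: IDE supplied by intact live HEK cells; FP after avidin binding of uncleaved biotin substrate so inhibition keeps polarization high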
IDE cell activ: IDE (human) activation, cell-based. activation, % at 5.96 µM. AID 493087. 340,000 compounds, 0.073% hits. HEK cells, FAbeta-B cleavage, fluorescence polarization; 0% vehicle, 100% cell-free pure enzyme wells;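 active = activation above the mean of all tested compounds plus 3 SD, set per screening campaign, cut at about 17% in these data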
ASAP1 GAP inh: ASAP1 ArfGAP inhibition; AID 624377; inhibition, % at 16.5 µM; Q9ULH1; ASAP1-stimulated ARF1 GTP hydrolysis, GDP FP detection; 360,000 compounds, 0.19% hits; in the data active = inhibition above about 25%
PREPL inh: inhibitors of human prolyl oligopeptidase-like enzyme PREPL; recombinant PREPL, fluorescence polarization activity-based probe; AID 2751; inhibition, % at 5.96 µM; 320,000 compounds, 0.68% hits; Q4J6C6; in the data active = inhibition above about 43%
Target sequence (Q4J6C6 whole entry, looked up): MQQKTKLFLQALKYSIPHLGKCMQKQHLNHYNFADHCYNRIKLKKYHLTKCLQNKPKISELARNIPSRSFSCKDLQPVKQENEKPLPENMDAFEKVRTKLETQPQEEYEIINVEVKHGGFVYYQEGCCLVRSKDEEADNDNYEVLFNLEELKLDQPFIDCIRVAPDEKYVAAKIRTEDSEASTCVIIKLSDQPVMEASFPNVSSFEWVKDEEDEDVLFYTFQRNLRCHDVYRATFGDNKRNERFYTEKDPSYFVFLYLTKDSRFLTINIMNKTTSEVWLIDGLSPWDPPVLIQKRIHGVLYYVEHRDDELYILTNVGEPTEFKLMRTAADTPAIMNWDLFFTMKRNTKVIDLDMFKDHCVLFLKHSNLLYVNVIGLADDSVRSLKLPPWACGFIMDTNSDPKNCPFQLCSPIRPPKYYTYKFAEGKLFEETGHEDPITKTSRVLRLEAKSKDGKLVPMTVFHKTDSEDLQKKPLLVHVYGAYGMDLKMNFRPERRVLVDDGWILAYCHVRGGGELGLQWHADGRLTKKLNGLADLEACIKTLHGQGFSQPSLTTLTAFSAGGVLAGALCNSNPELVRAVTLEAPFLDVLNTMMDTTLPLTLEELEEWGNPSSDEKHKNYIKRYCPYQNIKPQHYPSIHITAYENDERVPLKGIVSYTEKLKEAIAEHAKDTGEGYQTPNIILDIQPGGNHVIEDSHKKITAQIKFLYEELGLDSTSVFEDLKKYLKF
ARFGAP1 inh: inhibits rat ARF GTPase activating protein 1 | AID 651572 | Arfgap1-stimulated ARF1 GTP hydrolysis, GDP FP detection | inhibition, % at 16.5 µM | Q62848 | 360,000 compounds, 0.26% hits;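 active = inhibition above a per-plate limit, mean inhibition of low control wells plus 3 SD, cut at about 25% in these data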
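Material: rat Arfgap1 catalytic domain, aa 1-136; also added: human ARF1(Δ1-17)-GTP substrate; compound dosing: one concentration, 16.5 µM, DMSO 1.26%; incubation: GTP hydrolysis reaction 2 h at 25 °C; measured by: Tracer-displacement fluorescence polarization with EDTA stop, 620/688 nm; evaluation: % inhibition from polarization; repeats: one replicate per compound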
IDE cell inh cf: confirmation of human insulin-degrading enzyme inhibitors in cells. shares compounds with IDE inh. HEK cells, FAbetaB cleavage, fluorescence polarization. inhibition, % at 5.59 µM. 1,200 compounds, 51% hits;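 active = mean inhibition across triplicate wells above the cutoff set by the earlier primary insulin-degrading enzyme screen, cut at about 16% in these data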
HEK cytotox: kills HEK cells in IDE inhibitor counter-screen; inhibition, % at 5.59 µM; HEK293 cytotoxicity, ATP luminescence; AID 449730; shares compounds with IDE inh; 1,200 compounds, 28% hits; in the data active = inhibition above about 22%
IDE FP artifact: counter-screen for IDE inhibitors: fluorescent artifacts; shares compounds with IDE inh; 30 tested, under 10 active; FP counterscreen for fluorescent artifacts, IDE probe project; IC50, µM; call rule not given here
ASAP1 GAP conf: ASAP1 inhibition confirmed; inhibition, % at 16.5 µM; 620 compounds, 37% hits; AID 624431; shares compounds with ASAP1 GAP inh; ASAP1-stimulated Arf1 GTPase, GDP fluorescence polarization;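 active = mean inhibition over triplicates exceeds the hit threshold derived for the earlier primary screening run, cut at about 25% in these data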
Numbers stand for hits; 0 = inactive; - = no result shown.

SMILES	IDE inh	IDE cell activ	ASAP1 GAP inh	PREPL inh	ARFGAP1 inh	IDE cell inh cf	HEK cytotox	others
COc1ccc(-c2nc(C(=O)Nc3cccc(C(F)(F)F)c3)cs2)cc1	-	-	-	-	-	-	-	IDE FP artifact=0
Cc1cccc(N2CCN(C(=O)CCNC(=O)Cn3ccc4ccccc4c3=O)CC2)c1C	17	0	0	0	0	0	0
CC1(C)CC(=O)C/C(=N/NC(=O)c2ccc(-c3ccccc3)cc2)C1	18	0	0	0	0	0	0
COc1ccc(C(=O)NC(=S)Nc2cccc3ncccc23)cc1[N+](=O)[O-]	0	0	0	0	0	-	-
O=C(CNC(=O)c1ccccc1)NCC(c1ccco1)N1CCCC1 (configuration not stated)	0	0	0	0	0	-	-
O=C(O)CN1C(=O)/C(=C\c2cn(CC(=O)N3CCOCC3)c3ccccc23)SC1=S	67	0	0	0	0	114	0
NC(N)=Nc1ccc(C=C2C=Cc3ccccc32)cc1	-	0	0	-	0	-	-
CC(C)NC(=O)Nc1ccc2c(c1)C(=O)N([C@H](C)CO)C[C@H](C)[C@@H](CN(C)C(=O)Nc1ccc(C(F)(F)F)cc1)O2	0	0	0	0	0	-	-
O=C(Nc1cccc(C(F)(F)F)c1)c1csc(-c2ccncc2)n1	50	0	0	0	0	29	0	IDE FP artifact=0
Cc1ccccc1N1C(=O)c2cccc3c(N(C)CCO)ccc(c23)C1=O	47	0	0	0	0	68	0
Cc1[nH]c2ccccc2c1CC(=O)Nc1ccc(Nc2cccnc2)c(-c2cc(C(F)(F)F)cc(C(F)(F)F)c2)c1	-	-	0	-	0	-	-
COc1ccc2c(c1)c(=O)oc1cc(OCC(=O)N3CCC(C)CC3)ccc12	0	0	-	0	-	-	-
COc1cc(/C=C2\SC(N)=NC2=O)cc(Br)c1O	55	0	0	0	0	70	0
CCC/C(C#Cc1ccc(N(C)C)cc1)=C1/c2ccccc2C(=O)N1c1ccccc1	22	0	0	0	0	0	26
OC(CN1CCN(c2ccc(C(F)(F)F)cn2)CC1)c1ccccc1 (configuration not stated)	20	0	-	0	-	0	0
CC(C)NS(=O)(=O)c1ccc(NC(=S)NC(=O)c2ccc(-c3ccccc3)cc2)cc1	39	0	0	0	0	25	37
Cc1ccc(F)cc1NC(=O)N1CCN(c2ccnc3cc(Cl)ccc23)CC1	0	0	0	0	0	-	-
C=C(C)CN(CC)C(=O)CC1C(=O)NCCN1C (configuration not stated)	0	0	0	0	0	-	-
CC(C)(C)C(=O)/C=c1\s/c(=C\c2ccc(-c3ccc([N+](=O)[O-])cc3)o2)c(=O)n1CC(=O)NC(N)=O	22	0	0	0	0	78	26
CCCNC(=O)C1(C)CCN(CCC(=O)c2ccc(Br)cc2)C1 (configuration not stated)	-	-	0	-	0	-	-
O=C(COC(=O)c1ccc(O)cc1O)NC1CCCCCC1	0	0	0	0	0	-	-
CCOC(=O)c1sc(Nc2nc3c(OC)cccc3s2)nc1C	17	0	25	0	0	0	0	ASAP1 GAP conf=0
CC(C)(C)[C@@H]1COC(=O)[C@H](Cc2ccc(F)cc2)CC/C=C\C[C@H](CC(=O)N(CCO)Cc2ccccc2)C(=O)N1	0	0	0	0	0	-	-
Nc1ccc(-c2c3ccc(=O)cc-3oc3cc(O)ccc23)c(C(=O)O)c1	49	0	-	0	-	28	0
Cc1ccc(-c2csc3ncn(Cc4ccc(C(=O)O)cc4)c(=O)c23)cc1C	0	0	0	0	0	-	-
SMILES	IDE inh	IDE cell activ	ASAP1 GAP inh	PREPL inh	ARFGAP1 inh	IDE cell inh cf	HEK cytotox	others
Cn1c(N)c(C(=O)COC(=O)/C=C/c2cccc(Br)c2)c(=O)n(C)c1=O	0	0	0	0	0	-	-
CCOC(=O)[C@]12CCC=C1N(Cc1ccco1)C(=O)[C@H](CC(=O)NCCCN1CCCC1=O)C2	-	-	0	-	0	-	-
COc1cc2cc(C(=O)N/N=C/c3ccccc3Cl)[nH]c2cc1OC	17	0	28	0	0	0	0	ASAP1 GAP conf=53
Cc1cccc(NC(=O)/C(=C\c2ccc([N+](=O)[O-])o2)NC(=O)c2ccc(Cl)cc2)c1	17	0	0	0	0	0	0
CC(=O)N(C(C)=O)c1nc(-c2ccccc2)cn1/N=C/c1ccccc1	25	0	0	0	0	20	0
COC(=O)N1C[C@H](OCc2ccc3c(c2)OCO3)[C@H]2C[C@@H]1c1ccccc1O2	-	-	0	-	0	-	-
COc1ccc(C2NN=C(c3c[nH]c4ccccc34)C2O)cc1 (configuration not stated)	0	0	0	0	0	-	-
CC(C)n1c(CSCc2ccc(Cl)cc2Cl)n[nH]c1=S	0	0	0	0	0	-	-
Cc1ccc(-c2csc3nc[nH]c(=S)c23)cc1C	22	0	0	0	0	0	0
CCCCc1ccc(N=N/C(C(=O)Nc2ccc(NC(C)=O)cc2OC)=C(/C)O)cc1	0	0	0	0	0	-	-
O=C(O)c1ccc(N/N=C/C=C/c2ccc([N+](=O)[O-])o2)cc1	50	0	0	0	0	73	0
N#CCc1nc2ccc(S(=O)(=O)N3CCOCC3)cc2s1	46	0	0	0	0	0	0
COc1cc(/C=C/C(=O)Nc2cc(C(F)(F)F)ccc2Cl)cc(OC)c1OC	17	0	25	0	0	0	0	ASAP1 GAP conf=0
Cc1ccc2nc(SCC(=O)NC3CCCC3)nc(=O)n2c1	0	0	0	0	0	-	-
CC1CCN(c2c(NCc3ccc(C(=O)NCCc4ccc(Cl)cc4)cc3)c(=O)c2=O)CC1	0	0	0	0	0	-	-
Cc1cc(C)cc(N(CCC#N)C(=O)COC(=O)C2CCN(c3ccc(C(F)(F)F)cn3)CC2)c1	0	0	0	0	0	-	-
COc1ccc(C(=O)N2CCN(C(=O)C3COc4ccccc4O3)CC2)cc1OC (configuration not stated)	17	0	0	0	0	16	0	IDE FP artifact=0
COc1cc(/C=C(/C#N)C(=O)NC(C)c2ccccc2)cc(OC)c1O (configuration not stated)	75	0	0	0	0	79	0
Nc1[nH]c(C(=O)c2ccccc2)c(-c2ccccc2[N+](=O)[O-])c1C(=O)NCCc1c[nH]c2ccccc12	-	-	0	-	0	-	-
CC(C)(C)NS(=O)(=O)c1ccc(CCC(=O)N2CCCC2)cc1	0	0	0	0	0	-	-
COc1ccccc1N1C(=O)c2cccc3c(N(C)CCO)ccc(c23)C1=O	45	0	0	0	0	47	0
COc1ccc(/C=N/NC(=O)Cc2cc(OC)c(OC)cc2[N+](=O)[O-])cc1	0	0	0	0	0	-	-
COc1cc(/C=C/C(O)=C/C(=O)/C=C/c2ccc(O)cc2)ccc1O	44	0	0	0	0	109	0
C#CCN1C(=O)S/C(=C/C=C/c2ccc(N(C)C)cc2)C1=O	41	0	0	0	0	57	27
COc1ccc(NC(=O)c2cccc(S(=O)(=O)N3CCN(C)CC3)c2)c(OC)c1	0	0	0	0	0	-	-
COCCn1nnnc1C(c1cccs1)N1CCN(c2cc(C)ccc2C)CC1 (configuration not stated)	0	0	0	0	0	-	-
